Measured values from ChEMBL document CHEMBL1157219, “Chalcones and other compounds from the exudates of Angelica keiskei and their cancer chemopreventive effects” (J Nat Prod, 2006).

Assays:
[1] = Cytotoxicity against human Raji cells assessed as cell viability at 1000 molar ratio; type: cell-based; conditions: read-out: Activity
Procedure, shortened: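 Raji cell viability was recorded as a percentage in the EBV-EA setup: 48 h at 37 °C with n-butyric acid (4 mM), TPA (32 pmol) and compound at 32 nmol (1000:1 molar ratio to TPA).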

Raji [2] = assay: Inhibition of TPA-induced EBV-early antigen activation in human Raji cells at 100 molar ratio relative to TPA; type: cell-based; design: scale not given: the % may be the effect or the level left; conditions: human gammaherpesvirus 4
Procedure, shortened: (§1)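 Raji cells incubated 48 h at 37 °C in medium with n-butyric acid (4 mM), TPA (32 pmol) and test compound at molar ratios to TPA (1000, 500, 100). Smears were stained for EBV-EA by indirect immunofluorescence. Induction is given as % of TPA-alone control (100%).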

Raji [3] = assay: Inhibition of TPA-induced EBV-early antigen activation in human Raji cells at 500 molar ratio relative to TPA; type: cell-based; design: scale not given: the % may be the effect or the level left; conditions: human gammaherpesvirus 4; procedure, shortened: as §1
Raji [4] = assay: Inhibition of TPA-induced EBV-early antigen activation in human Raji cells at 10 molar ratio relative to TPA; type: cell-based; design: scale not given: the % may be the effect or the level left; conditions: human gammaherpesvirus 4
Raji [5] = assay: Inhibition of TPA-induced EBV-early antigen activation in human Raji cells at 1000 molar ratio relative to TPA; type: cell-based; design: scale not given: the % may be the effect or the level left; conditions: human gammaherpesvirus 4; procedure, shortened: as §1
[6] = Scavenging activity against (+/-)-(E)-methyl-2-[(E)-hydroxyimino]-5-nitro-6-methoxy-3-hexemide-induced NO generation in human Chang liver cells; type: functional
Procedure, shortened: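 Human Chang liver cells (5 × 10^5/mL) were cultured in MEM Eagle medium for 3 days. Samples (350 nmol) were added 1 min before NOR 1 (350 nmol), then incubated 1 h in a CO2 incubator. Transformed cells were counted under light microscopy (×100, >250 cells). The inhibitory ratio is transformed % with NOR 1 alone divided by transformed % with NOR 1 plus sample, with NOR 1 taken as 1.0.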

[7] = Inhibition of TPA-induced EBV-early antigen activation in human Raji cells; type: cell-based, human gammaherpesvirus 4; procedure, shortened: as §1
Mus musculus [8] = species: Mus musculus; assay: Inhibition of tumor promotion in mouse assessed as papilloma bearing mouse after 10 weeks; type: functional
Procedure, shortened: (§2)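 Two-stage mouse skin carcinogenesis using DMBA and TPA as promoter. Groups were 15 mice housed five per cage with water ad libitum. The percentage of papilloma-bearing mice was scored at 10 and 20 weeks of promotion in treated versus untreated groups.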

Mus musculus [9] = species: Mus musculus; assay: Inhibition of tumor promotion in mouse assessed as papilloma bearing mouse after 20 weeks; type: functional; procedure, shortened: as §2

Compound	viability at 1000 molar ratio [1]	Activity (Raji [2])	Activity (Raji [3])	Activity (Raji [4])	Activity (Raji [5])	Ratio [6]	IC50 [7]	inhibition (INH) (Mus musculus [8])	inhibition (INH) (Mus musculus [9])
CC1(C)CCc2c(ccc(C(=O)/C=C/c3ccc(O)cc3)c2O)O1 [DORSMANNIN A]	60%	86%	61.7%	100%	34.2%	1.9	583 molar ratio	–	–
CC1(C)[C@@H](O[C@H]2O[C@H](C(=O)O)[C@@H](O)[C@H](O)[C@H]2O[C@@H]2O[C@H](C(=O)O)[C@@H](O)[C@H](O)[C@H]2O)CC[C@]2(C)[C@H]3C(=O)C=C4[C@@H]5C[C@@](C)(C(=O)O)CC[C@]5(C)CC[C@@]4(C)[C@]3(C)CC[C@@H]12 [GLYCYRRHIZIN]	> 80%	83.3%	63.3%	100%	27.4%	2.2	572 molar ratio	–	–
COc1cc(O)c2c(c1CC=C(C)C)O[C@H](c1ccc(O)cc1)CC2=O [MUNDULEAFLAVANONE B]	70%	66.7%	24.9%	90.3%	0%	2.3	230 molar ratio	–	–
CC(C)=CCc1c(O)ccc(C(=O)/C=C/c2ccc(O)cc2)c1O [ISOBAVACHALCONE]	60%	63%	26.3%	98.4%	0%	2	320 molar ratio	20%	80%
CC(C)=CCC/C(C)=C/Cc1c(O)cc(O)c2c1O[C@H](c1ccc(O)cc1)CC2=O [SOPHORAFLAVANONE A]	70%	56.4%	18.5%	89.3%	0%	2.1	215 molar ratio	–	–
COc1ccc(C(=O)CCc2ccc(O)cc2)c2c1CCC(C)(C)O2 [DEOXYDIHYDROXANTHOANGELOL H]	60%	81.6%	56.7%	100%	27.4%	1.6	563 molar ratio	–	–
CC(C)=CCCC(C)(O)CCc1c(O)ccc(C(=O)/C=C/c2ccc(O)cc2)c1O (stereo not given) [XANTHOANGELOL J]	70%	66.8%	12.5%	90.2%	0%	2.4	264 molar ratio	–	–
COc1c2ccoc2c(OC)c2oc(=O)ccc12 [ISOPIMPINELLIN]	60%	81.5%	57.4%	100%	12.1%	1.4	486 molar ratio	–	–
CC1=C(/C=C/C(C)=C/C=C/C(C)=C/C(=O)O)C(C)(C)CCC1 [TRETINOIN]	60%	76.3%	49.3%	100%	15.3%	–	482 molar ratio	–	–
CC1(C)N([O])C(c2ccc(C(=O)O)cc2)=[N+]([O-])C1(C)C	–	–	–	–	–	8	–	–	–
COc1c2occc2cc2ccc(=O)oc12 [METHOXSALEN]	60%	83.1%	55.2%	100%	14.2%	1.3	490 molar ratio	–	–
C=C[C@@H](O)C#CC#C[C@@H](O)/C=C\CCCCCCCCOC(C)=O	60%	81.4%	53.1%	100%	18.7%	1.2	511 molar ratio	–	–
CC(C)=CCc1c(O)ccc2ccc(=O)oc12 [OSTHENOL]	70%	69.8%	30.1%	90.6%	0%	2	290 molar ratio	–	–
COc1ccc(C(=O)/C=C/c2ccc(O)cc2)c2c1CCC(C)(C)O2 [DEOXYXANTHOANGELOL H]	60%	85.2%	60.5%	100%	32.1%	1.5	578 molar ratio	–	–
CC(C)=CCCC1(C)CCc2c(O)ccc(C(=O)/C=C/c3ccc(O)cc3)c2O1 (stereo not given)	70%	64.7%	20.3%	87.3%	0%	2.4	273 molar ratio	–	–
